Measurements: ChEMBL document CHEMBL2163225, “Fluorescent Human EP3 Receptor Antagonists” (ACS Med Chem Lett, 2012)
Active and inactive are the calls of the source. The rule behind the calls is not given here.

Legend:
[1] = target: T1, Prostaglandin E2 receptor EP3 subtype (Homo sapiens, UniProt P43115); assay: Displacement of [3H]PGE2 from human EP3R expressed in chem1 cells after 2hrs by beta counting; assay type: cell-based
T1 sequence (P43115 whole entry): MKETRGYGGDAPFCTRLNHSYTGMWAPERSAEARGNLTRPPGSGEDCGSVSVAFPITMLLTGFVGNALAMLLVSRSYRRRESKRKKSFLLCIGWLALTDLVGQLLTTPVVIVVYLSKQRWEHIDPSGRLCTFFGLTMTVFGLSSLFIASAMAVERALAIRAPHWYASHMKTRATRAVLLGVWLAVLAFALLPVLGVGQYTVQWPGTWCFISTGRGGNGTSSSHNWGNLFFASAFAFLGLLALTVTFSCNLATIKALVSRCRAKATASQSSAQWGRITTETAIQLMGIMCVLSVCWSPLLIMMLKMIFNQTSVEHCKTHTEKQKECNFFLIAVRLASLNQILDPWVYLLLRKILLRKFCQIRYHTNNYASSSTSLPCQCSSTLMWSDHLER
Outline: (§1)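 Radioligand competition binding with [3H]PGE2 on recombinant human EP1, EP2, EP3 or EP4 receptor membrane preparations (ChemiSCREEN). Ki reported ± SEM.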

[2] = target: T2, Prostaglandin E2 receptor EP1 subtype (Homo sapiens, UniProt P34995); assay: Displacement of [3H]PGE2 from human EP1R expressed in chem1 cells after 2hrs by beta counting; assay type: cell-based; outline: as §1
T2 sequence (P34995 whole entry): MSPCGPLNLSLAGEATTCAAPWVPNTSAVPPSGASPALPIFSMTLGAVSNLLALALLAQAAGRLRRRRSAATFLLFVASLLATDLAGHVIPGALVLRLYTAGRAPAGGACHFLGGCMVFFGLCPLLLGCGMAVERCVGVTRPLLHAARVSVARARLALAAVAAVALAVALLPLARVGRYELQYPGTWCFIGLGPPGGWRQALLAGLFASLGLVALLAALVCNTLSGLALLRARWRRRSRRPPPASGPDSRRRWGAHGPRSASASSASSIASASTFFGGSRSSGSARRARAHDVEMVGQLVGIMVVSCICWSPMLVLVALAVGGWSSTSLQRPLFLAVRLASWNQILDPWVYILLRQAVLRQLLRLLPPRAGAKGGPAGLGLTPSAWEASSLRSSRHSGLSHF

[3] = target: Prostaglandin E2 receptor EP2 subtype (Homo sapiens, UniProt P43116); assay: Displacement of [3H]PGE2 from human EP2R expressed in chem1 cells after 2hrs by beta counting; assay type: cell-based; outline: as §1
Chain of Prostaglandin E2 receptor EP2 subtype (P43116 whole entry): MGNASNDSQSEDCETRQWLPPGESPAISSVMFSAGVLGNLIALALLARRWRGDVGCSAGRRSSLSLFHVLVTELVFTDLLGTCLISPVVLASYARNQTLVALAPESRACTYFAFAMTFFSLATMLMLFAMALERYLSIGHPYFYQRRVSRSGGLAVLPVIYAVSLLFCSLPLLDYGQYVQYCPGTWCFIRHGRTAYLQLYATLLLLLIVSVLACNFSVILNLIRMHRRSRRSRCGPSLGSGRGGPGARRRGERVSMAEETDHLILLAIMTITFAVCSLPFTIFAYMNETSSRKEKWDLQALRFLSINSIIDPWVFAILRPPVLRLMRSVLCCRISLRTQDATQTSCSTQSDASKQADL

[4] = target: Prostaglandin E2 receptor EP4 subtype (Homo sapiens, UniProt P35408); assay: Displacement of [3H]PGE2 from human EP4R expressed in chem1 cells after 2hrs by beta counting; assay type: cell-based; outline: as §1
Chain of Prostaglandin E2 receptor EP4 subtype (P35408 whole entry): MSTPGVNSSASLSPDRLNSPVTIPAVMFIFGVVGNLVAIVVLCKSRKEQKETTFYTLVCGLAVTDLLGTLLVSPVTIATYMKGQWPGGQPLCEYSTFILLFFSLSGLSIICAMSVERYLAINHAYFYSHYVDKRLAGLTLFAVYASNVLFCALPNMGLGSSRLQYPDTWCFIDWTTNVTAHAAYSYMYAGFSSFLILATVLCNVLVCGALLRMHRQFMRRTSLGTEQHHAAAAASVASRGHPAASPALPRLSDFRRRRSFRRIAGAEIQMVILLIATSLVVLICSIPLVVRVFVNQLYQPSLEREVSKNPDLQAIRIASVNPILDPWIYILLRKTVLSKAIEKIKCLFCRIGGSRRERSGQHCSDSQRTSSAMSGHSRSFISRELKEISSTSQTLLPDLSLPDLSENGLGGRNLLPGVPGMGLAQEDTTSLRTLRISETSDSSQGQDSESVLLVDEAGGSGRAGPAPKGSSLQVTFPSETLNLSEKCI

[5] = target: T3, Prostaglandin E2 receptor EP3 subtype (Homo sapiens) (UniProt P43115); assay: Binding affinity to EP3R in human HT-29 cytoplasm at 3 uM measured 72 hrs post FBS withdrawal by fluorescence microscopy
T3 sequence (whole entry): T1 sequence (P43115 whole entry)
Outline: (§2)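 HT-29 colon adenocarcinoma cells. EP3R expression induced by 72 h FBS withdrawal; FBS-cultured cells served as control. Ligand incubated 1 h, or 24 h for the longer time point. Blue-emitting ligands used at 3 μM with propidium iodide counterstain. Red ligand used at 300 nM with DAPI nuclear stain. For displacement, ligand was followed by 3-fold excess competitor (9 μM or 900 nM) for 1 h. Read by confocal microscopy.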

[6] = target: T3, Prostaglandin E2 receptor EP3 subtype (Homo sapiens); assay: Binding affinity to EP3R in human HT-29 cells cultured in absence of FBS at 3 uM after 1 hr by fluorescence microscopy in presence of 3-fold excess of (E)-3-(2-((E)-3-(4-(Benzyloxy)-3- methoxyphenyl)prop-1-enyl)phenyl)acrylic acid; assay type: cell-based; outline: as §2
[7] = Antiplatelet activity in human platelet rich plasma assessed as inhibition of PGE2/collagen-induced aggregation preincubated at 100 nM after 10 mins by light transmission aggregometry; assay type: functional
Outline: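 Human platelet-rich plasma preincubated 10 min with ligand at 100 nM. Aggregation then triggered by collagen 0.25 μg/mL plus PGE2 1 μM. Read by light transmission aggregometry against unspiked PRP.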

[8] = target: T3, Prostaglandin E2 receptor EP3 subtype (Homo sapiens); assay: Binding affinity to EP3R in human brain globus pallidus at 1 uM after 1 hr by fluorescence imaging; assay type: tissue-based
Outline: (§3)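 Human cerebral cortex and globus pallidus sections incubated 1 h with 1 μM red pyryllium ligand. For displacement, 100 μM competitor was added. Imaged by confocal fluorescence microscopy.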

[9] = target: T3, Prostaglandin E2 receptor EP3 subtype (Homo sapiens); assay: Binding affinity to EP3R in human brain globus pallidus at 1 uM after 1 hr by fluorescence imaging in presence of 100-fold excess of (E)-3-(2-((E)-3-(4-(Benzyloxy)-3- methoxyphenyl)prop-1-enyl)phenyl)acrylic acid; assay type: tissue-based; outline: as §3
[10] = target: T3, Prostaglandin E2 receptor EP3 subtype (Homo sapiens); assay: Binding affinity to EP3R in human HT-29 cells cultured in absence of FBS at 300 nM after 1 hr by fluorescence microscopy; assay type: cell-based; outline: as §2
[11] = target: T3, Prostaglandin E2 receptor EP3 subtype (Homo sapiens); assay: Binding affinity to EP3R in human HT-29 cells cultured in absence of FBS at 300 nM after 1 hr by fluorescence microscopy in presence of 3-fold excess of (E)-3-(2-((E)-3-(4-(Benzyloxy)-3- methoxyphenyl)prop-1-enyl)phenyl)acrylic acid; assay type: cell-based; outline: as §2
[12] = target: T3, Prostaglandin E2 receptor EP3 subtype (Homo sapiens); assay: Binding affinity to EP3R in human HT-29 cells cultured in absence of FBS at 300 nM after 24 hrs by fluorescence microscopy; assay type: cell-based; outline: as §2
[13] = target: T3, Prostaglandin E2 receptor EP3 subtype (Homo sapiens); assay: Induction of EP3R internalization in human HT-29 cells cultured in absence of FBS at 300 nM after 24 hrs by fluorescence microscopy; assay type: cell-based; outline: as §2
[14] = target: T4, Prostaglandin E2 receptor EP3 subtype (Mus musculus) (UniProt P30557); assay: Binding affinity to EP3R in C57bl6 mouse kidney arterial smooth muscle cells at 1 uM after 1 hr by fluorescence imaging
T4 sequence (whole entry): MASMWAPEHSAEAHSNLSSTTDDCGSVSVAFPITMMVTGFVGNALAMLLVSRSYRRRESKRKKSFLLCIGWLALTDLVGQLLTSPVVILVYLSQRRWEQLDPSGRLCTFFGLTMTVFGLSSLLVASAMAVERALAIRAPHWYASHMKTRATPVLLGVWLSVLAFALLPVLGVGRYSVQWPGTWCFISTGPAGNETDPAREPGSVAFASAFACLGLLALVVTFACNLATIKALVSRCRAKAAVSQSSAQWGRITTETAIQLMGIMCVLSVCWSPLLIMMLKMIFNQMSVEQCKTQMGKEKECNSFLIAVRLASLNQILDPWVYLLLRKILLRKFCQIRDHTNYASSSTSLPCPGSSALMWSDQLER
Outline: (§4)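 Kidney tissue from C57Bl6 wild-type and EP3−/− mice incubated 1 h with 1 μM red pyryllium-labelled ligand. Imaged by confocal laser scanning fluorescence microscopy. Renal artery autofluorescence recorded separately.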

[15] = target: T4, Prostaglandin E2 receptor EP3 subtype (Mus musculus); assay: Binding affinity to EP3R in C57bl6 mouse cortical collecting tubuli epithelial cells at 1 uM after 1 hr by fluorescence imaging; assay type: cell-based; settings: Epithelial cell; outline: as §4
[16] = test system: Kidney; assay: Drug uptake in EP3R-/- mouse kidney at 1 uM after 1 hr by fluorescence imaging; assay type: ADME, tissue-based; outline: as §4
[17] = target: T3, Prostaglandin E2 receptor EP3 subtype (Homo sapiens); assay: Binding affinity to EP3R in human brain cerebral cortex at 1 uM after 1 hr by fluorescence imaging; assay type: tissue-based; outline: as §3
[18] = target: T3, Prostaglandin E2 receptor EP3 subtype (Homo sapiens); assay: Binding affinity to EP3R in human brain cerebral cortex at 1 uM after 1 hr by fluorescence imaging in presence of 100-fold excess of (E)-3-(2-((E)-3-(4-(Benzyloxy)-3- methoxyphenyl)prop-1-enyl)phenyl)acrylic acid; assay type: tissue-based; outline: as §3
[19] = target: T3, Prostaglandin E2 receptor EP3 subtype (Homo sapiens); assay: Binding affinity to EP3R in human platelet at 1 uM after 1 hr by fluorescence imaging
Outline: (§5)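 Fixed human platelets on flow-chamber slides incubated 1 h with 1 μM red fluorescent ligand. For displacement, 1 mM competitor was added. Read by fluorescence imaging.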

[20] = target: T3, Prostaglandin E2 receptor EP3 subtype (Homo sapiens); assay: Binding affinity to EP3R in human platelet at 1 uM after 1 hr by fluorescence imaging in presence of 1 mM (E)-3-(2-((E)-3-(4-(Benzyloxy)-3- methoxyphenyl)prop-1-enyl)phenyl)acrylic acid; outline: as §5
[21] = target: T3, Prostaglandin E2 receptor EP3 subtype (Homo sapiens); assay: Binding affinity to EP3R in human platelet rich plasma preincubated at 5 uM for 10 mins by FACS analysis
Outline: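 Human platelet-rich plasma preincubated 10 min with 5 μM red fluorescent ligand. Analysed by flow cytometry (FACS) in the red channel against untreated PRP. Scatter cloud inspected as a check on platelet activation.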

[22] = target: T3, Prostaglandin E2 receptor EP3 subtype (Homo sapiens); assay: Induction of EP3R-mediated platelet activation in human platelet rich plasma at 5 uM after 10 mins by FACS analysis

Row | Structure (SMILES) | Ki [1] [µM] | Ki [2] [µM] | Ki [3] [µM] | Ki [4] [µM] | Activity [5] [%] | inhibition at 0.1 µM [7] [%] | also measured
1 | COc1cc(C/C=C/c2ccccc2/C=C/C(=O)O)ccc1OCCn1cc2ccccc2c1C#N | 0.018 | 16 | 4.26 | 3.18 | 58 | 40 | Activity [6]: inactive
2 | COc1cc(C/C=C/c2ccccc2/C=C/C(=O)O)ccc1OCC[n+]1c(C)cc(/C=C/C=C/c2ccc(N(C)C)cc2)cc1C.F[B-](F)(F)F | 0.135 | 68.6 | 2.94 | 0.902 |  | 40 | Activity [8]: Active; Activity [9]: inactive; Activity [10]: Active; Activity [11]: inactive; Activity [12]: Active; Activity [13]: inactive; Activity [14]: Active; Activity [15]: Active; Drug uptake [16]: Not Active; Activity [17]: Active; Activity [18]: inactive; Activity [19]: Active; Activity [20]: inactive; Activity [21]: 50%; Activity [22]: inactive
3 | COc1cc(C/C=C/c2ccccc2/C=C/C(=O)O)ccc1OCc1ccccc1 |  | 151 | 1.73 | 6.31 |  | 40 | 
4 | COc1cc(C/C=C/c2ccccc2/C=C/C(=O)O)ccc1OCC[n+]1c(C)cc(/C=C/c2ccc(N(C)C)cc2)cc1C | 0.218 |  |  |  |  | 40 | 
5 | COc1cc(C/C=C/c2ccccc2/C=C/C(=O)O)ccc1OCCNC(=S)Nc1ccc(C(=O)O)c(-c2c3ccc(=O)cc-3oc3cc(O)ccc23)c1 | 1.26 |  |  |  |  | 40 | 
6 | COc1cc(C/C=C/c2ccccc2/C=C/C(=O)NS(=O)(=O)c2cccs2)ccc1OCc1ccccc1 |  | 2.44 | 2.41 | 4.3 |  | 40 | 
7 | COc1cc(C/C=C/c2ccccc2/C=C/C(=O)O)ccc1OCCN | 1.5 |  |  |  |  | 40 | 
8 | COc1cc(C/C=C/c2ccccc2/C=C/C(=O)NS(=O)(=O)c2cccs2)ccc1OCCn1cc2ccccc2c1C#N | 0.026 | 20.3 | 10.8 | 9.45 | 55 | 40 | 
9 | COc1cc(C/C=C/c2ccccc2/C=C/C(=O)O)ccc1OCCNC(=S)Nc1ccc(-c2c3ccc(=O)cc-3oc3cc(O)ccc23)c(C(=O)O)c1 | 0.678 |  |  |  |  | 40 | 
10 | COc1cc(C/C=C/c2ccccc2/C=C/C(=O)O)ccc1OCCNc1ccc([N+](=O)[O-])cc1[N+](=O)[O-] | 0.0234 |  |  |  | 60 | 40 | 
